Data from ChEMBL document CHEMBL3994578, “Optimization of benzoquinone and hydroquinone derivatives as potent inhibitors of human 5-lipoxygenase” (Eur J Med Chem, 2017).
Calls of active or inactive are those of the source. No cut-off for these calls is given here.

Legend:
[1] = target: T1, Polyunsaturated fatty acid 5-lipoxygenase (Homo sapiens, UniProt P09917); experiment: Inhibition of 5-lipoxygenase in human neutrophils assessed as inhibition of A23187-induced product formation using arachidonic acid as substrate preincubated for 15 mins followed by substrate and A23187 addition measured after 10 mins by RP-HPLC method
T1 sequence (P09917 whole entry): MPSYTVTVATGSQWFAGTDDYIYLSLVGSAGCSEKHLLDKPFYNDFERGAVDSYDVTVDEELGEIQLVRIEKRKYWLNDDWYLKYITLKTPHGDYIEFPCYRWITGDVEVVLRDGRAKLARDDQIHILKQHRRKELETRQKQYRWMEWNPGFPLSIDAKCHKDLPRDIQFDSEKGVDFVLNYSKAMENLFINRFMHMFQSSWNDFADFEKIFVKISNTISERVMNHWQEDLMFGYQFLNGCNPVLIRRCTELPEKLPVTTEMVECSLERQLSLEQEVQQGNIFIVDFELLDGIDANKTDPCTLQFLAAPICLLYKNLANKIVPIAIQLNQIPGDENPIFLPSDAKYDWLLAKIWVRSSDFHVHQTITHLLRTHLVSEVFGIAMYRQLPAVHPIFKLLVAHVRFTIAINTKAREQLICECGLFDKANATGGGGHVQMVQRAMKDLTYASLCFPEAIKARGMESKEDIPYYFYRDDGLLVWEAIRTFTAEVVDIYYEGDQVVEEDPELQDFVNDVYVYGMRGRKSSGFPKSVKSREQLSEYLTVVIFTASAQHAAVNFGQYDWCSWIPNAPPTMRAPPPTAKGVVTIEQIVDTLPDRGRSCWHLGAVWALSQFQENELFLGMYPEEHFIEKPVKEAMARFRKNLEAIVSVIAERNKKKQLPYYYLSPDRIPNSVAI
Summary of the method: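 Freshly isolated human neutrophils (5×10^6, from leukocyte concentrates by dextran sedimentation and Nycoprep) were taken up in 1 mL PBS pH 7.4 with 1 mg/mL glucose and 1 mM CaCl2. Cells were preincubated 15 min at 37 °C with compound or 0.1% DMSO, then stimulated with 2.5 μM A23187 plus 20 μM arachidonic acid for 10 min at 37 °C. The reaction was stopped with methanol on ice, and LTB4 all-trans isomers and 5-H(P)ETE were measured by RP-HPLC. IC50 was read graphically from 4-5 concentrations; 3-4 independent experiments.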

[2] = target: T1, Polyunsaturated fatty acid 5-lipoxygenase; experiment: Inhibition of recombinant human 5-lipoxygenase expressed in Escherichia coli BL21 using arachidonic acid as substrate preincubated for 15 mins followed by substrate addition measured after 10 mins by RP-HPLC method
Summary of the method: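 5-LO expressed in E. coli BL21 (pT3-5-LO) was semi-purified on ATP-agarose; 0.5 µg was used in 1 mL PBS with 1 mM EDTA and 1 mM ATP. Compound or 0.1% DMSO was preincubated 15 min at 4 °C, then samples were prewarmed 30 s at 37 °C. Reaction was started with 2 mM CaCl2 plus 20 μM AA and run 10 min at 37 °C. It was stopped with cold methanol, and products were measured by RP-HPLC. IC50 was read graphically from 4-5 concentrations; n = 3-4.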

Mus musculus [3] = experiment: Anti-inflammatory activity in CD-1 mouse model of Zymosan-induced peritonitis assessed as LTC4 level in peritoneal lavage at 1 mg/kg, ip pretreated for 30 mins followed by Zymosan injection measured after 30 mins by EIA (reference value: 10.48 +/- 1.72 ng/ml); type: functional
Mus musculus [4] = experiment: Anti-inflammatory activity in CD-1 mouse assessed as inhibition of carrageenan-induced paw edema at 1 mg/kg, ip pretreated for 30 mins followed by carrageenan injection measured after 4 hrs by hydroplethismometric method relative to control; type: functional; conditions: CD-1, ip
Summary of the method: (§1)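 Male CD-1 mice (35–40 g), n = 6 per group, given compound or vehicle (DMSO) i.p. 30 min before a subplantar injection of 50 μL 1% (w/v) carrageenan under light enflurane anaesthesia. Paw volume was read by hydroplethysmometer before injection (basal) and at 2, 4, 6, 24, 48 and 72 h. Data are mean ± SEM; two-way ANOVA with Bonferroni post test.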

Mus musculus [5] = experiment: Anti-inflammatory activity in CD-1 mouse assessed as inhibition of carrageenan-induced paw edema at 1 mg/kg, ip pretreated for 30 mins followed by carrageenan injection measured up to 48 hrs by hydroplethismometric method; type: functional, organism-based; summary of the method: as §1
Mus musculus [6] = experiment: Anti-inflammatory activity in CD-1 mouse model of Zymosan-induced peritonitis assessed as inflammatory cells in peritoneal lavage at 1 mg/kg, ip pretreated for 30 mins followed by Zymosan injection measured after 4 hrs (reference value: 7 +/- 0.47 10^6No_unit); type: functional
[7] = target: T2, Polyunsaturated fatty acid 5-lipoxygenase (Homo sapiens) (UniProt P09917); experiment: Non-competitive inhibition of recombinant human 5-lipoxygenase expressed in Escherichia coli BL21 using varying levels of arachidonic acid as substrate preincubated for 15 mins followed by substrate addition measured after 10 mins by RP-HPLC method
T2 sequence (whole entry): T1 sequence (P09917 whole entry)
Summary of the method: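 Semi-purified recombinant 5-LO (0.5 µg, E. coli BL21) in PBS with 1 mM EDTA and 1 mM ATP was preincubated 15 min at 4 °C with compound or 0.1% DMSO, then prewarmed 30 s at 37 °C. Reaction was started with 2 mM CaCl2 plus varying arachidonic acid concentrations and run 10 min at 37 °C. Products were measured by RP-HPLC as percent of control; n = 3.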

Mus musculus [8] = experiment: Anti-inflammatory activity in CD-1 mouse assessed as inhibition of carrageenan-induced paw edema at 1 mg/kg, ip pretreated for 30 mins followed by carrageenan injection measured up to 72 hrs by hydroplethismometric method; type: functional, organism-based; summary of the method: as §1
Mus musculus [9] = experiment: Anti-inflammatory activity in CD-1 mouse model of Zymosan-induced peritonitis assessed as inflammatory cells in peritoneal lavage at 10 mg/kg, ip pretreated for 30 mins followed by Zymosan injection measured after 4 hrs (reference value: 7 +/- 0.47 10^6No_unit); type: functional
Mus musculus [10] = experiment: Anti-inflammatory activity in CD-1 mouse model of Zymosan-induced peritonitis assessed as LTC4 level in peritoneal lavage at 10 mg/kg, ip pretreated for 30 mins followed by Zymosan injection measured after 30 mins by EIA (reference value: 10.48 +/- 1.72 ng/ml); type: functional

SMILES	IC50 [1]	IC50 [2]	further results
COC1=CC(=O)C(OC)=C(C(CCCCCCCCCO)OC(C)=O)C1=O (stereo not drawn)	1.62 µM	0.49 µM	
COC1=CC(=O)C(=O)C(CCCCCCCCCCCO)=C1OC	0.12 µM	1.96 µM	
COC1=CC(=O)C(OC)=C(CCCCCCCCCCO)C1=O	0.55 µM	1.75 µM	
COC1=CC(=O)C(OC)=C(CCCCCCCCCCCO)C1=O	0.2 µM	1.51 µM	
CCCCCCCCCCCCCc1c(O)c(O)cc(OC)c1O	1.6 µM	0.29 µM	
COC1=CC(=O)C(=O)C(CCCCCCCCCCO)=C1OC	0.36 µM	1.08 µM	
CCCCCCCCCCCCCC1=C(OC)C(OC)=CC(=O)C1=O			Activity (Mus musculus [3]): 0.14 ng/mL; inhibition in vivo at 1 mg/kg (Mus musculus [4]): 75%; inhibition (Mus musculus [5]): Active; Activity (Mus musculus [6]): 3.78 10^6 cells; inhibition [7]: Active
CCCCCCCCCCCc1c(O)c(O)cc(OC)c1OC	0.03 µM	0.1 µM	
COC1=CC(=O)C(OC)=C(CCCCCCCCO)C1=O	0.33 µM	1.84 µM	
CCCCCCCCCCCCCc1c(O)c(O)cc(OC)c1OC	0.028 µM	0.06 µM	Activity (Mus musculus [3]): 1.58 ng/mL; inhibition in vivo at 1 mg/kg (Mus musculus [4]): 77.4%; inhibition (Mus musculus [8]): Active; Activity (Mus musculus [6]): 3.08 10^6 cells; inhibition [7]: Active
COC1=CC(=O)C(=O)C(CCCCCCCCO)=C1OC	0.15 µM	0.22 µM	
CCCCCCCCCCCCCc1c(O)c(OC)cc(O)c1OC	0.31 µM	0.26 µM	
CCCCCCCCCCCCc1c(O)c(O)cc(OC)c1OC	0.09 µM	0.24 µM	
COC1=CC(=O)C(OC)=C(C(O)CCCCCCCCCO)C1=O (stereo not drawn)	0.66 µM	1.46 µM	
CC(c1cc2ccccc2s1)N(O)C(N)=O (stereo not drawn) [ZILEUTON]			Activity (Mus musculus [9]): 2.88 10^6 cells; Activity (Mus musculus [10]): 3.35 ng/mL
